Activity calls are given as the source filed them. The calls are words filed in the database; no cut-off is given here.

The test system of assay [1] is HT-1080. Kind of assay: Induction of cell cycle arrest in human HT1080 cells assessed as accumulation at G0/G1 phase at 2 uM incubated for 24 hrs by RNase/PI staining based flow cytometric analysis (reference value: 32.86 %). The assay is classed as functional. Background: In flow cytometry, cells or beads pass a laser one at a time.
The test system of assay [2] is HT-1080. The assay is described as follows: Induction of cell cycle arrest in human HT1080 cells assessed as accumulation at sub-diploid phase at 2 uM incubated for 24 hrs by RNase/PI staining based flow cytometric analysis (reference value: 5.36 %). The assay is classed as functional.
Assay [3] concerns HT-1080. Kind of assay: Induction of cell cycle arrest in human HT1080 cells assessed as accumulation at S phase at 2 uM incubated for 24 hrs by RNase/PI staining based flow cytometric analysis (reference value: 19.59 %). In kind it is functional.
The test system of another assay is AG1523. The assay is described as follows: Cytotoxicity against human AG01523 cells assessed as reduction in cell viability incubated for 72 hrs by MTT assay. In kind it is cell-based. The settings on record: AG1523, 72 h. Background: Tetrazolium assays rely on reduction of a dye to a coloured formazan, in cell work by metabolically active cells.
The target in assay [4] is MAP kinase p38 (Homo sapiens) (UniProt O15264+Q15759+Q16539+P53778). The assay is described as follows: Induction of p38 MAPK phosphorylation in human HT-1080 cells at 20 uM after 15 mins by Western blotting analysis.
In the next assay the test system is PC-3. The assay is described as follows: Cytotoxicity against human PC-3 cells assessed as reduction in cell viability incubated for 72 hrs by MTT assay. The settings on record: PC-3, 72 h. The assay is classed as functional, cell-based. Summed up:
(§1)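 Cancer lines (MDA-MB-231, HT-1080, PC-3) were grown in DMEM with 10% FBS and penicillin/streptomycin at 37 °C in 5% CO₂. About 5000 cells/well adhered overnight, then serial compound dilutions were added for 72 h, with matching DMSO dilutions (0.5–0.0008% v/v) as controls. MTT (1 mg/ml final, serum-free phenol-red-free DMEM) ran 4 h, was solubilised in 2-propanol, and OD read at 550 nm (ref 690). IC50 is the concentration halving OD versus untreated, mean of three independent experiments.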

In assay [5] the test system is HT-1080. Kind of assay: Induction of cell cycle arrest in human HT1080 cells assessed as accumulation at G2/M phase at 2 uM incubated for 24 hrs by RNase/PI staining based flow cytometric analysis (reference value: 47.55 %). The assay is classed as functional.
The subject of assay [6] is HT-1080. The assay is described as follows: Cytotoxicity against human HT-1080 cells assessed as reduction in cell viability incubated for 72 hrs by MTT assay. In kind it is functional, cell-based. Conditions: HT-1080, 72 h. In outline:
as §1

A further assay concerns MDA-MB-231. The assay is described as follows: Cytotoxicity against human MDA-MB-231 cells assessed as reduction in cell viability incubated for 72 hrs by MTT assay. The assay is classed as functional, cell-based. Conditions: MDA-MB-231, 72 h. Summed up:
as §1

Assay [7] relates to HT-1080. The assay is described as follows: Induction of apoptosis in human HT-1080 cells assessed as increase in PARP cleavage at 2 uM after 24 hrs by Western blotting analysis.
Assay [8] has as its target RAC-alpha serine/threonine-protein kinase (Homo sapiens) (UniProt P31749). Kind of assay: Inhibition of AKT phosphorylation at Ser473 residue in human HT-1080 cells at 20 uM after 15 mins by Western blotting analysis. Conditions: time 15.0 mins.
In assay [9] the test system is HT-1080. Kind of assay: Inhibition of ERK phosphorylation in human HT-1080 cells at 20 uM after 15 mins by Western blotting analysis. A general note: In western blotting, separated proteins are transferred to a membrane and probed.

Sequence of RAC-alpha serine/threonine-protein kinase (Homo sapiens) (P31749 whole entry): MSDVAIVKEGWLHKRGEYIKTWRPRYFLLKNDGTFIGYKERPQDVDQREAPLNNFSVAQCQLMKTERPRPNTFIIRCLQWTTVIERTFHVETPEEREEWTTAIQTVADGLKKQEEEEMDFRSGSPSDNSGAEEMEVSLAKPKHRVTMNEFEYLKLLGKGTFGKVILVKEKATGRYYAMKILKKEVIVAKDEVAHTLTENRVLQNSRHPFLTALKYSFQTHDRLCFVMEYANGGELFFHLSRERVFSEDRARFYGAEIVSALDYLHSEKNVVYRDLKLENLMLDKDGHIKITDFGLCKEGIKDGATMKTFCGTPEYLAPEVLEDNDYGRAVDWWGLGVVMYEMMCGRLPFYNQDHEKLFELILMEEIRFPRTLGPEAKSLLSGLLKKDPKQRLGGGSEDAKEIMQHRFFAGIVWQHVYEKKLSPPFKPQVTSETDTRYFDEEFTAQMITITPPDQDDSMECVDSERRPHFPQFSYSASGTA

Turning to `N=C(Nc1ccccc1)c1cc2c(-c3ccccc3)n[nH]c2c(NC2CCCCC2)n1`, in the assay with HT-1080 [1], the “Percentage of cells in G0/G1 phase” value worked out at 40.23%. Further, the “Percent of cells in sub-diploid (sub-G1) phase” value (from here on “Percent of cells in sub-diploid”) in the assay on HT-1080 [2] turned out to be 8.27%. Further, the results for the Activity in the assay with HT-1080 [3] and in the assay with HT-1080 [5] were 16.48% and 43.29%, respectively. Further, the half-maximal inhibitory concentration (IC50) came to 4190 nM in the assay with AG1523, 1730 nM in the assay with PC-3, 850 nM in the assay with HT-1080 [6] and 1710 nM in the assay with MDA-MB-231. The result (in [4]; with HT-1080 [7]) was Active.

Regarding `COc1ccc(Cn2nc(-c3ccccc3)c3cc(C(=N)Nc4ccc(N5CCN(C)CC5)cc4)nc(Nc4cc(OC)c(OC)c(OC)c4)c32)cc1`, the “Percentage of cells in G0/G1 phase” value in the assay on HT-1080 [1] stood at 26.67%. Moreover, the inhibition result (in [8]; in the assay with HT-1080 [9]) was “Active” each time. Further, the “Percent of cells in sub-diploid” value in the assay on HT-1080 [2] turned out to be 27.79%. Besides, the Activity with HT-1080 [3] amounted to 64.04%; with HT-1080 [5], 9.29%. Moreover, the IC50 with AG1523 was found to be 1810 nM; in the assay on PC-3, 1240 nM; with HT-1080 [6], 1200 nM; in the assay with MDA-MB-231, 890 nM. The outcome (in [4]; with HT-1080 [7]) was Active.

With `COc1ccc(Cn2nc(-c3ccccc3)c3cc(C(=N)Nc4ccc(N5CCN(C)CC5)cc4)ncc32)cc1`, in the assay on HT-1080 [1], the “Percentage of cells in G0/G1 phase” value is listed as 46.75%. In [8], this compound showed an inhibition of 100%. The inhibition result with HT-1080 [9] was “Active”. In the assay with HT-1080 [2], the “Percent of cells in sub-diploid” value is on record as 17.77%. Further, the Activity is reported as 17.27% in the assay with HT-1080 [3] and 35.98% in the assay on HT-1080 [5]. For the same compound, the half-maximal inhibitory concentration (IC50) in the assay with AG1523 was 10200 nM; with PC-3, 3990 nM; with HT-1080 [6], 1090 nM; in the assay on MDA-MB-231, 1760 nM. Besides, the outcome with HT-1080 [7] was Active.

In the case of `CN1CCN(c2ccc(NC(=N)c3cc4c(-c5ccccc5)n[nH]c4c(NC4CCCCC4)n3)cc2)CC1`, in the assay on HT-1080 [1], the “Percentage of cells in G0/G1 phase” value is 43.78%. In assay [8], this compound displayed an inhibition of 100%. In the assay with HT-1080 [9], the inhibition entry is “Active”. In addition, the “Percent of cells in sub-diploid” value with HT-1080 [2] was found to be 13.49%. Moreover, the values for the Activity in the assay with HT-1080 [3] and in the assay on HT-1080 [5] were 14.37% and 41.85%, respectively. The IC50 was 12300 nM with AG1523, 4630 nM in the assay with PC-3, 650 nM in the assay with HT-1080 [6] and 1500 nM with MDA-MB-231. Further, the result (in assay [4]; with HT-1080 [7]) was Active.

What is called IC50 is the point on the concentration scale where inhibition reaches its midpoint. By inhibition is commonly meant the percentage by which the read-out fell short of the control.

The values above are taken from ChEMBL document CHEMBL4819061, “New bioactive 5-arylcarboximidamidopyrazolo[3,4-c]pyridines: Synthesis, cytotoxic activity, mechanistic investigation and structure-activity relationships” (Eur J Med Chem, 2021).
